Measured values: ChEMBL document CHEMBL4765248, “Design, synthesis, biological evaluation and molecular docking study of novel thieno[3,2-d]pyrimidine derivatives as potent FAK inhibitors” (Eur J Med Chem, 2020)

Legend:
Focal adhesion kinase 1 = Focal adhesion kinase 1 (Homo sapiens, UniProt Q05397); test: Inhibition of N-terminal GST-fused human truncated FAK (376 to 1052 residues) expressed in baculovirus expression system using tyrosine kinase peptide as substrate measured after 50 mins in presence of ATP by homogenous time resolved flourescence assay
U-87 MG = test: Antiproliferative activity against human U-87MG cells assessed as inhibition of cell growth measured after 72 hrs by MTT assay; format: functional, cell-based, U-87MG ATCC
In short: (§1)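 Cells were seeded at 4000–5000/well and held 24 h at 37 °C in 5% CO2. Compounds were added at the indicated final concentrations and incubated 72 h. MTT was added (5 mg/mL in PBS, stated as final) for 4 h at 37 °C. Formazan was dissolved in DMSO and absorbance read at 490 nm. The 50% growth-inhibitory concentration is the mean of three independent experiments ± SE.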

A549 = test: Antiproliferative activity against human A549 cells assessed as inhibition of cell growth measured after 72 hrs by MTT assay; format: functional, cell-based; details: A549, 72 h; in short: as §1
MDA-MB-231 = test: Antiproliferative activity against human MDA-MB-231 cells assessed as inhibition of cell growth measured after 72 hrs by MTT assay; format: functional, cell-based; details: MDA-MB-231, 72 h; in short: as §1
HK-2 = test: Cytotoxicity against human HK2 cells assessed as inhibition of cell proliferation measured after 72 hrs by MTT assay; format: cell-based; details: HK-2, 72 h; in short: as §1

Focal adhesion kinase 1, sequence (Q05397 whole entry, the tested form may be a part): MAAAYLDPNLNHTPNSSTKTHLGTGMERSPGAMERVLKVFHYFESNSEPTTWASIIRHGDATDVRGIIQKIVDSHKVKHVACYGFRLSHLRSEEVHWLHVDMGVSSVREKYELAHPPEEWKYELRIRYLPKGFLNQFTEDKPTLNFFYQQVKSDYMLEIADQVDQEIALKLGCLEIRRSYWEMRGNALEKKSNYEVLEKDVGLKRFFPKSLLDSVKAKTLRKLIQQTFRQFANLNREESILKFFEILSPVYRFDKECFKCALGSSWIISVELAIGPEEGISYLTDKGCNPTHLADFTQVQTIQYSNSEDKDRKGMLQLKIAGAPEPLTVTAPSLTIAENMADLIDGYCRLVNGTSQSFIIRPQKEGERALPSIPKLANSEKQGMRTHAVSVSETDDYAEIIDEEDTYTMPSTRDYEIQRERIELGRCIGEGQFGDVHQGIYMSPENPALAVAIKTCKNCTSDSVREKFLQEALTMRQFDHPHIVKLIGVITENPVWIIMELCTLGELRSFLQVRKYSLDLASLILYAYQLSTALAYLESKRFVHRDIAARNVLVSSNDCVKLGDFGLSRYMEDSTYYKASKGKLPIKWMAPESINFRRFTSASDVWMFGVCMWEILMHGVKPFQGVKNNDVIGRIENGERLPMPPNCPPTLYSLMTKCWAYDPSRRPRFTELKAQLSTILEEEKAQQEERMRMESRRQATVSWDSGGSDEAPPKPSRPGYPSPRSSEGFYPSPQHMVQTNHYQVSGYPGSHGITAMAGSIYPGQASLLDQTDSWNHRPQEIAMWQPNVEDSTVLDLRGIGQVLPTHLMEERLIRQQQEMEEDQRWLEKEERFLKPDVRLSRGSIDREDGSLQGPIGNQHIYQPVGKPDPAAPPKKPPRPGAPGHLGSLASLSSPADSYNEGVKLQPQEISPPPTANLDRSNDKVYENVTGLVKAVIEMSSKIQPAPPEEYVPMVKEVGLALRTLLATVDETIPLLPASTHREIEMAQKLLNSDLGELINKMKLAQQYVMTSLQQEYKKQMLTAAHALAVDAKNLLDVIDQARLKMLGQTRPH

| Structure (SMILES) | IC50 (Focal adhesion kinase 1) | IC50 (U-87 MG) | IC50 (A549) | IC50 (MDA-MB-231) | IC50 (HK-2) |
| --- | --- | --- | --- | --- | --- |
| COP(=O)(Cc1ccc(Nc2ncc3scc(-c4cccc(C(C)=O)c4)c3n2)cc1)OC | 351 nM |  |  |  |  |
| COc1ccccc1-c1csc2cnc(Nc3ccc(NC(=O)CN)cc3)nc12 | 144 nM | 210 nM | 1950 nM | 2770 nM |  |
| COP(=O)(Cc1ccc(Nc2ncc3scc(-c4ccccc4C(C)=O)c3n2)cc1)OC | 1080 nM |  |  |  |  |
| COc1ccccc1-c1csc2cnc(Nc3cc(F)c(C(=O)NC4CCNCC4)cc3F)nc12 | 24.2 nM | 1480 nM | 5390 nM | 2570 nM |  |
| COP(=O)(Cc1ccc(Nc2ncc3scc(-c4cccc(NC(C)=O)c4)c3n2)cc1)OC | 377 nM |  |  |  |  |
| CNC(=O)c1ccc(Nc2ncc3scc(-c4ccccc4OC)c3n2)cc1 | 79.3 nM | 710 nM | 310 nM | 2120 nM | 0.71 µM |
| CCOP(=O)(Cc1ccc(Nc2ncc3scc(-c4ccccc4OC)c3n2)cc1)NC (centres undefined) | 184 nM | 1300 nM | 1730 nM | 1210 nM |  |
| CNC(=O)c1ccccc1Nc1nc(Nc2ccc(N3CCOCC3)cc2OC)ncc1Cl |  | 1670 nM | 1160 nM | 4060 nM |  |
| COc1ccccc1-c1csc2cnc(Nc3ccc(C(=O)NC4CCOCC4)c(F)c3)nc12 | 118 nM |  | 5710 nM | 5350 nM |  |
| COc1ccccc1-c1csc2cnc(Nc3ccc(C(=O)NC4CCNCC4)cc3C(F)(F)F)nc12 | 709 nM | 2090 nM | 4110 nM | 2750 nM |  |
| COc1ccccc1-c1csc2cnc(Nc3ccc(C(=O)NCC4CCNCC4)c(F)c3)nc12 | 120 nM |  | 3410 nM | 1530 nM |  |
| COc1cc(C(=O)NC2CCNCC2)c(F)cc1Nc1ncc2scc(-c3ccccc3OC)c2n1 | 38.2 nM | 3590 nM | 1900 nM | 1160 nM | 0.78 µM |
| COc1ccc(-c2csc3cnc(Nc4ccc(CP(=O)(OC)OC)cc4)nc23)cc1 | 1060 nM |  |  |  |  |
| COc1ccccc1-c1csc2cnc(Nc3ccc(NC(=O)[C@@H]4CCCNC4)cc3)nc12 | 199 nM | 360 nM | 410 nM | 410 nM |  |
| COc1ccccc1-c1csc2cnc(Nc3ccc(NC(=O)C4CCNCC4)cc3)nc12 | 57.7 nM | 1060 nM | 450 nM | 1050 nM | 11.7 µM |
| COc1ccccc1-c1csc2cnc(Nc3ccc(C(=O)NC[C@H]4CCCNC4)c(F)c3)nc12 | 149 nM |  | 4450 nM | 8620 nM |  |
| COc1ccccc1-c1csc2cnc(Nc3ccc(C(=O)NC4CCNCC4)cc3F)nc12 | 48.3 nM | 2370 nM | 2750 nM | 1610 nM |  |

| Structure (SMILES) | IC50 (Focal adhesion kinase 1) | IC50 (U-87 MG) | IC50 (A549) | IC50 (MDA-MB-231) | IC50 (HK-2) |
| --- | --- | --- | --- | --- | --- |
| COc1ccccc1-c1csc2cnc(Nc3ccc(NC(=O)[C@H]4CCCNC4)cc3)nc12 | 167 nM | 300 nM | 500 nM | 440 nM | 4.89 µM |
| COP(=O)(Cc1ccc(Nc2ncc3scc(-c4cccc(N(C)S(C)(=O)=O)c4)c3n2)cc1)OC | 638 nM |  |  |  |  |
| CNC(=O)c1cccc(-c2csc3cnc(Nc4ccc(CP(=O)(OC)OC)cc4)nc23)c1 | 324 nM |  |  |  |  |
| COc1ccccc1-c1csc2cnc(Nc3ccc(C(=O)N[C@@H]4CCNC4)c(F)c3)nc12 | 71.3 nM |  | 430 nM | 260 nM |  |
| CCOP(=O)(Cc1ccc(Nc2ncc3scc(-c4ccccc4OC)c3n2)cc1)N1CCOCC1 (centres undefined) | 351 nM | 1220 nM | 850 nM | 8350 nM |  |
| CCOc1cc(C(=O)NC2CCNCC2)ccc1Nc1ncc2scc(-c3ccccc3OC)c2n1 | 166 nM | 2030 nM | 5770 nM | 4390 nM |  |
| COc1ccccc1-c1csc2cnc(Nc3ccc(C(=O)NC4CCNCC4)cc3)nc12 | 38.8 nM | 650 nM | 360 nM | 110 nM | 11.4 µM |
| COc1cc(C(=O)NC2CCNCC2)ccc1Nc1ncc2scc(-c3ccccc3OC)c2n1 | 27.2 nM | 6400 nM | 2880 nM | 2240 nM | 12.2 µM |
| COc1ccccc1-c1csc2cnc(Nc3ccc(C(=O)NC[C@@H]4CCCNC4)c(F)c3)nc12 | 111 nM |  | 5050 nM | 2890 nM |  |
| COc1ccccc1-c1csc2cnc(Nc3ccc(C(=O)NC4CCNCC4)c(C)c3)nc12 | 25.7 nM | 460 nM | 870 nM | 240 nM | 4.45 µM |
| CCOP(=O)(Cc1ccc(Nc2ncc3scc(-c4ccccc4OC)c3n2)cc1)OCC | 157 nM | 1300 nM | 960 nM | 4940 nM |  |
| COc1ccccc1-c1csc2cnc(Nc3ccc(CP(=O)(OC)OC)cc3)nc12 | 134 nM | 1710 nM | 1800 nM | 7810 nM |  |
| CCOP(=O)(OCC)C(O)c1ccc(Nc2ncc3scc(-c4ccccc4OC)c3n2)cc1 (centres undefined) | 321 nM | 1950 nM | 350 nM | 2640 nM |  |
| COc1ccccc1-c1csc2cnc(Nc3ccc(C(=O)NC4CCN(C)CC4)c(F)c3)nc12 | 47.8 nM |  | 660 nM | 350 nM |  |
| COP(=O)(Cc1ccc(Nc2ncc3scc(-c4cccc(S(C)(=O)=O)c4)c3n2)cc1)OC | 140 nM |  |  |  |  |
| COc1ccccc1-c1csc2cnc(Nc3ccc(C(=O)N[C@H]4CCNC4)c(F)c3)nc12 | 132 nM |  | 870 nM | 560 nM |  |
| COc1ccccc1-c1csc2cnc(Nc3ccc(C(=O)NC4CCNCC4)cc3C)nc12 | 26.5 nM | 250 nM | 3420 nM | 3240 nM |  |
